Series [1] concerns the target T1, HCV NS3h (Hepatitis C virus genotype 1b, UniProt Q9WMX2). Briefly: HCV NS3h RNA unwinding assay. Type of series: biochemical. Conditions: read-out: HCV RNA-helicase IC50, values without asterisk.
Series [2] concerns subgenomic DENV-2 replicon. Briefly: DENV subgenomic replicon assay. (In general: In antiviral work, replicon cells carry a viral genome segment that copies itself.)
Series [3] concerns the target T2, DENV NS3h (Dengue virus type 2, UniProt Q91H74). Type of series: biochemical. Conditions: for IC50: read-out: DENV RNA-helicase IC50, DENV NS3h RNA unwinding, 100 nM DENV helicase.
The target in series [4] is T2, DENV NS3h. It is filed as biochemical. As to conditions: read-out: DENV ATPase IC50; DENV NS3h-catalyzed ATP hydrolysis; 100 μM ATP, poly(U) RNA, pH 7.5.
In series [5] the target is T1, HCV NS3h. Briefly: HCV NS3h-catalyzed ATP hydrolysis assay. It is filed as biochemical. As to conditions: read-out: HCV ATPase IC50. An outline of the steps:
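HCV NS3h (4 nM) in 25 mM Tris pH 7.5, 1.25 mM MgCl2, 100 μM ATP, 15 μM poly(U) RNA (as nucleotide), 33 μg/mL BSA, 0.07% Tween 20, 0.3 mM DTT, 0.6% DMSO. Started with MgCl2; 30 min at 23 °C. Released phosphate read at 620 nm with Biomol Green. Scaled to 6.7 μM ATA (100%) and DMSO (0%). IC50 from variable-slope nonlinear fit.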

Series [6] concerns the target T1, HCV NS3h. As to conditions: read-out: HCV DNA-helicase IC50; HCV NS3h DNA unwinding; ref Li et al.[36]; cited from earlier work.
Series [7] has as its system herpes simplex virus helicase. Conditions: read-out: helicase-catalyzed ATP hydrolysis IC50, cited from earlier work.
Series [8] deals with West Nile virus (Kunjin subtype). Briefly: West Nile virus. It is filed as cell-based. As to conditions: 50 μM compound, BHK cells, 72 h.

We go through 27 compounds from PMC4444071 (ACS infectious diseases, 2015).

Read-outs that look alike come from different tables or passages of the source. Some results are limits rather than exact numbers.

T2 sequence (Q91H74 1646-2093 limits assumed): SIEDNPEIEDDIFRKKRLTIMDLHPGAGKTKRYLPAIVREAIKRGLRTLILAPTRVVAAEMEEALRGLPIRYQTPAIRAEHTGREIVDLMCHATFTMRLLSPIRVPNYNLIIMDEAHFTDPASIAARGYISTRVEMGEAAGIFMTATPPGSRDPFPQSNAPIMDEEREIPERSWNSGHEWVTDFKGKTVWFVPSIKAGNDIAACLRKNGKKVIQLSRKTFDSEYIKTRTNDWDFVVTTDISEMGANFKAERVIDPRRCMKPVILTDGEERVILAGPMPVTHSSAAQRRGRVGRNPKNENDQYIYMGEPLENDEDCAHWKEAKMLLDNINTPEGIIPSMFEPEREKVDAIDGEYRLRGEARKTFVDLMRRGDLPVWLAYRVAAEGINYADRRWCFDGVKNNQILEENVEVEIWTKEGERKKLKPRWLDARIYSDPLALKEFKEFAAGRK
T1 sequence (Q9WMX2 1192-1657): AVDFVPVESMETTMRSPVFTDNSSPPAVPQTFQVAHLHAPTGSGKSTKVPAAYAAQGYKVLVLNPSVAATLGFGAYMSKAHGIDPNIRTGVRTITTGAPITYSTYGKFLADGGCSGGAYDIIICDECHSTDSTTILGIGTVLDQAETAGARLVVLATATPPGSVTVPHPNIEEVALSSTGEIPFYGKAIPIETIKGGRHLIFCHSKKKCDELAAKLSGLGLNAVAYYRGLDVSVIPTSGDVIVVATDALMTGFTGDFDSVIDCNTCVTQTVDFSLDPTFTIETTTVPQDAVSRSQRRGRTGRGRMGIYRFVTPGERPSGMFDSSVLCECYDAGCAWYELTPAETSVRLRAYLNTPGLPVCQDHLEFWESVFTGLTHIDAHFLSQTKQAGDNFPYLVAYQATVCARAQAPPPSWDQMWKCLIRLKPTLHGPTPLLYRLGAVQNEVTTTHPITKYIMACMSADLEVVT

Regarding `Cc1ccc2nc(-c3ccc4nc(-c5ccc(NC(=O)c6ccc7nc(-c8ccc(N)cc8)sc7c6)cc5)sc4c3)sc2c1S(=O)(=O)O.N` [compound 24], the results for the IC50 at HCV NS3h [1], at DENV NS3h [3] and on DENV NS3h [4] were 2 ± 0.7 µM, 1.5 ± 0.2 µM and 0.5 ± 0.1 µM, respectively. Besides, the “TI (CC50/replicon EC50)” value in series [2] (BHK cell viability CC50 / replicon EC50) was found to be 17. Moreover, the “inhibition of DENV replicon (in words)” value in series [2] (concentration-response) is recorded as “reduced replication of a subgenomic DENV replicon in cells in a concentration-dependent manner”. The “inhibition of replicon content in concentration-response assays” value in series [2] (eight-point two-fold dilution series starting at 100 μM) is listed as “more than 90%”. Further, in series [2] (read-out: replicon EC50, BHK cell DENV replicon content, 72 h), the EC50 (commonly the concentration needed to bring the measured effect to its halfway point) was 7.1 ± 3 µM.

On to `Cc1ccc2nc(-c3ccc4nc(-c5ccc(NC(=O)c6cccc(Cl)c6)cc5)sc4c3)sc2c1S(=O)(=O)O` [compound 13], for which the IC50 – broadly, the midpoint of a concentration-inhibition curve – is 5.9 ± 2 µM at HCV NS3h [1]; 24 ± 5 µM on HCV NS3h [5]; 2.6 ± 1 µM at HCV NS3h [6]; 5.1 ± 0.9 µM at DENV NS3h [3]; 4 ± 0.8 µM on DENV NS3h [4].

With `Cc1ccc2nc(-c3ccc4nc(-c5ccc(NC(=O)c6ccc(Br)cc6)cc5)sc4c3)sc2c1S(=O)(=O)O` [compound 11], the IC50 at HCV NS3h [5] is 21 ± 6 µM; on HCV NS3h [6], 5.2 ± 4 µM; on DENV NS3h [3], 5 ± 1.2 µM; at DENV NS3h [4], 1.1 ± 0.1 µM.

In the case of `Cc1ccc2nc(-c3ccc4nc(-c5ccc(NC(=O)c6ccc(Cl)cc6)cc5)sc4c3)sc2c1S(=O)(=O)O` [compound 6], the IC50 on HCV NS3h [1] was 3.3 ± 1 µM; on HCV NS3h [5], 53 ± 4 µM; at HCV NS3h [6], 3.4 ± 0.3 µM; at DENV NS3h [3], 5.6 ± 1.2 µM; on DENV NS3h [4], 1.4 ± 0.2 µM.

As for `Cc1ccc2nc(-c3ccc4nc(-c5ccc(NC(=O)c6cc(F)cc(C(F)(F)F)c6)cc5)sc4c3)sc2c1S(=O)(=O)O` [compound 23], the IC50 was 9.8 ± 3 µM on HCV NS3h [1], above 200 µM on HCV NS3h [5], 28 ± 7 µM on HCV NS3h [6] and 11 ± 5.7 µM on DENV NS3h [4].

`Cc1nc(N(C)C(=O)Cc2ccc(-c3ccccn3)cc2)sc1S(N)(=O)=O` [BAY 57-1293]: the IC50 in series [7] (purified HSV helicase) was 0.03 µM.

Turning to `Cc1ccc2nc(-c3ccc4nc(-c5ccc(NC(=O)c6cccc(C(F)(F)F)c6F)cc5)sc4c3)sc2c1S(=O)(=O)O` [compound 18], the IC50 was 42 ± 14 µM at HCV NS3h [5], 9.2 ± 3 µM at HCV NS3h [6] and 4.3 ± 0.3 µM at DENV NS3h [4].

Consider `COC(=O)c1ccc(C(=O)Nc2ccc(-c3nc4ccc(-c5nc6ccc(C)c(S(=O)(=O)O)c6s5)cc4s3)cc2)cc1.N` [compound 5], for which the IC50 on HCV NS3h [5] is above 200 µM; on HCV NS3h [6], 9.7 ± 4.6 µM; at DENV NS3h [3], 7.9 ± 2.5 µM; at DENV NS3h [4], 0.4 ± 0.1 µM. Besides, on DENV NS3h [3] (DENV NS3h, unwinding vs ATPase), the “times more compound needed to inhibit RNA unwinding than ATP hydrolysis” value was “About 20 times”.

With `Cc1ccc2nc(-c3ccc4nc(-c5ccc(NC(=O)c6ccc(C(F)(F)F)cc6)cc5)sc4c3)sc2c1S(=O)(=O)O` [compound 8], the IC50 on HCV NS3h [1] is 2.8 ± 2 µM; on HCV NS3h [5], 111 ± 60 µM; at HCV NS3h [6], 1.8 ± 0.4 µM; on DENV NS3h [3] it was 5.2 ± 0.6 µM; at DENV NS3h [4] it was 1.2 ± 0.2 µM.

Regarding `COc1ccc(C(=O)Nc2ccc(-c3nc4ccc(-c5nc6ccc(C)c(S(=O)(=O)O)c6s5)cc4s3)cc2)cc1` [compound 4], the IC50 on HCV NS3h [5] was 115 ± 14 µM; at HCV NS3h [6] it was 10 ± 2.6 µM; at DENV NS3h [4] it was 3 ± 0.5 µM.

As for `Cc1ccc2nc(-c3ccc4nc(-c5ccc(NC(=O)c6ccc(C(F)(F)F)c(F)c6)cc5)sc4c3)sc2c1S(=O)(=O)O` [compound 19], the IC50 is 5.4 ± 2 µM at HCV NS3h [1], 55 ± 42 µM on HCV NS3h [5], 17 ± 7 µM on HCV NS3h [6] and 3.5 ± 1.1 µM at DENV NS3h [4].

Regarding `Cc1ccc2nc(-c3ccc4nc(-c5ccc(NC(=O)c6ccccc6)cc5)sc4c3)sc2c1S(=O)(=O)O` [compound 1], the IC50 was 8.5 ± 2 µM at HCV NS3h [1], 69 ± 6 µM on HCV NS3h [5], 11 ± 1.5 µM on HCV NS3h [6] and 5.3 ± 1.2 µM on DENV NS3h [4].

Regarding `Cc1ccc2nc(-c3ccc4nc(-c5ccc(NC(=O)c6ccc(C(C)(C)C)cc6)cc5)sc4c3)sc2c1S(=O)(=O)O` [compound 9], the IC50 on HCV NS3h [5] was above 200 µM; at HCV NS3h [6], 8.2 ± 1 µM; on DENV NS3h [3] it was 10 ± 3.4 µM; on DENV NS3h [4], 4 ± 0.5 µM.

For the compound `Cc1ccc2nc(-c3ccc4nc(-c5ccc(NC(=O)c6ccc(NC(=O)OCC7c8ccccc8-c8ccccc87)cc6)cc5)sc4c3)sc2c1S(=O)(=O)O` [compound 12], the IC50 at HCV NS3h [1] was 2.8 ± 1 µM; at HCV NS3h [5], 39 ± 31 µM; on HCV NS3h [6], 5.4 ± 1 µM; at DENV NS3h [3], 3.5 ± 1.7 µM; on DENV NS3h [4], 1.3 ± 0.3 µM.

As for `Cc1ccc2nc(-c3ccc4nc(-c5ccc(NC(=O)c6c(F)cccc6C(F)(F)F)cc5)sc4c3)sc2c1S(=O)(=O)O` [compound 17], the results for the IC50 at HCV NS3h [1], at HCV NS3h [5] and at HCV NS3h [6] were 32.5 ± 7 µM, 93 ± 16 µM and 17 ± 6 µM, respectively.

As for `Cc1ccc2nc(-c3ccc4nc(-c5ccc(NC(=O)c6cccc(C(F)(F)F)c6)cc5)sc4c3)sc2c1S(=O)(=O)O` [compound 16], the IC50 is 22.4 ± 8 µM at HCV NS3h [1], above 200 µM at HCV NS3h [5], 20 ± 12 µM at HCV NS3h [6] and 9.7 ± 3.1 µM at DENV NS3h [4].

On to `Cc1ccc2nc(-c3ccc4nc(-c5ccc(NC(=O)c6ccccc6C(F)(F)F)cc5)sc4c3)sc2c1S(=O)(=O)O` [compound 15], for which the IC50 at HCV NS3h [1] is 22.8 ± 5 µM; at HCV NS3h [5], 71 ± 23 µM; at HCV NS3h [6], 14 ± 1 µM; at DENV NS3h [4], 5.4 ± 0.8 µM.

On to `Cc1ccc(C(=O)Nc2ccc(-c3nc4ccc(-c5nc6ccc(C)c(S(=O)(=O)O)c6s5)cc4s3)cc2)cc1` [compound 7], for which the IC50 at HCV NS3h [1] is 3.9 ± 1 µM; at HCV NS3h [5], 61 ± 1 µM; on HCV NS3h [6], 3.3 ± 0.3 µM; on DENV NS3h [3], 4.3 ± 1.9 µM; at DENV NS3h [4] it was 1.1 ± 0.2 µM.

Take `Cc1ccc2nc(-c3ccc4nc(-c5ccc(NC(=O)c6ccc(N)cc6)cc5)sc4c3)sc2c1S(=O)(=O)O` [compound 2]: the IC50 on HCV NS3h [5] was 58 ± 10 µM; at HCV NS3h [6], 10 ± 2.4 µM; at DENV NS3h [3], 7.6 ± 1.6 µM; on DENV NS3h [4], 2.8 ± 0.6 µM.

Regarding `Cc1cccc(C)c1N(CC(=O)Nc1ccc(-c2ncon2)cc1)C(=O)C1CCS(=O)(=O)CC1` [amenamevir], in series [7] (HSV helicase), the IC50 is 0.078 µM.

For `Cc1ccc2nc(-c3ccc4nc(-c5ccc(NC(=O)c6ccc(Cl)c(Cl)c6)cc5)sc4c3)sc2c1S(=O)(=O)O` [compound 14], the IC50 on HCV NS3h [5] is 53 ± 3 µM; at HCV NS3h [6], 3.7 ± 1 µM; at DENV NS3h [3], 3.6 ± 0.9 µM; on DENV NS3h [4], 2.7 ± 0.2 µM.

On to `Cc1ccc2nc(-c3ccc4nc(-c5ccc(NC(=O)c6ccc(N(C)C)cc6)cc5)sc4c3)sc2c1S(=O)(=O)O` [compound 10], for which the IC50 is 8.6 ± 2 µM on HCV NS3h [1], above 200 µM at HCV NS3h [5], 11 ± 6.7 µM at HCV NS3h [6] and 3.4 ± 0.3 µM at DENV NS3h [4].

As for `Cc1ccc2nc(-c3ccc4nc(-c5ccc(NC(=O)c6cc(C(F)(F)F)cc(C(F)(F)F)c6)cc5)sc4c3)sc2c1S(=O)(=O)O.N` [compound 20], the half-inhibitory concentration (IC50) is above 200 µM on HCV NS3h [5], 7.7 ± 1.8 µM at DENV NS3h [3] and 63 ± 20 µM at DENV NS3h [4]. Further, the “times less compound needed to inhibit RNA unwinding than ATP hydrolysis” value at DENV NS3h [3] (DENV NS3h, unwinding vs ATPase) is “about 8 times”.

Consider `Cc1ccc2nc(-c3ccc4nc(-c5ccc(NC(=O)c6cc(F)ccc6C(F)(F)F)cc5)sc4c3)sc2c1S(=O)(=O)O` [compound 22], for which the IC50 on HCV NS3h [5] is 65 ± 10 µM; at HCV NS3h [6] it was 19 ± 15 µM; at DENV NS3h [4], 7.2 ± 0.8 µM.

Turning to `Cc1ccc2nc(-c3ccc4nc(-c5ccc(NC(=O)c6cc(C(F)(F)F)ccc6F)cc5)sc4c3)sc2c1S(=O)(=O)O` [compound 21], the IC50 at HCV NS3h [1] is 7.5 ± 2 µM; on HCV NS3h [5] it was 16 ± 2 µM; on HCV NS3h [6] it was 6.4 ± 2 µM; on DENV NS3h [3], 5.4 ± 1.3 µM; at DENV NS3h [4], 3.8 ± 0.2 µM.

Regarding `Cc1cc(N2C(=O)C(O)=C(C(=O)c3ccc(C)o3)C2c2cc(Cl)cc(Cl)c2)no1` (stereo not drawn) [compound 25], in series [8], the “effect on West Nile virus plaque-forming units (in words)” value is “lowering plaque-forming units (pfu) to the greatest extent”.

As to `Cc1ccc2nc(-c3ccc4nc(-c5ccc(NC(=O)c6ccc(F)cc6)cc5)sc4c3)sc2c1S(=O)(=O)O` [compound 3], the IC50 on HCV NS3h [5] is 32 ± 7 µM; at HCV NS3h [6], 5.2 ± 0.6 µM; at DENV NS3h [3], 6.6 ± 0.9 µM; at DENV NS3h [4], 3 ± 0.4 µM.
